Reference: ChEMBL document CHEMBL1157506, “Synthesis and pharmacological characterization of chiral pyrrolidinylfuran derivatives: the discovery of new functionally selective muscarinic agonists” (J Med Chem, 2008)

Experiments:
[1] = Antagonist activity at muscarinic M3 receptor in guinea pig ileum assessed as effect on tissue tension changes; type: functional, Cavia porcellus
Summary of the method: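 Guinea pig ileum with isotonic recording of tension changes and 30 min equilibration. Dose-response curves to arecaidine propargyl ester taken at 30 min intervals; the first is discarded and the second serves as control. Responses are expressed as % of the maximal control-curve response, with parallel tissues given only the reference agonist to check sensitivity.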

[2] = target: Muscarinic acetylcholine receptor M3 (Homo sapiens, UniProt P20309); test: Displacement of [3H]NMS from human muscarinic M3 receptor expressed in CHO cells by liquid scintillation counter; type: cell-based
[3] = Antagonist activity at muscarinic M1/M4 receptor in guinea pig lung assessed as effect on tissue contraction; type: functional, Cavia porcellus
[4] = target: T1, Muscarinic acetylcholine receptor M2 (Homo sapiens, UniProt P08172); test: Displacement of [3H]NMS from human muscarinic M2 receptor expressed in CHO cells by liquid scintillation counter; type: cell-based
T1 sequence (P08172 whole entry): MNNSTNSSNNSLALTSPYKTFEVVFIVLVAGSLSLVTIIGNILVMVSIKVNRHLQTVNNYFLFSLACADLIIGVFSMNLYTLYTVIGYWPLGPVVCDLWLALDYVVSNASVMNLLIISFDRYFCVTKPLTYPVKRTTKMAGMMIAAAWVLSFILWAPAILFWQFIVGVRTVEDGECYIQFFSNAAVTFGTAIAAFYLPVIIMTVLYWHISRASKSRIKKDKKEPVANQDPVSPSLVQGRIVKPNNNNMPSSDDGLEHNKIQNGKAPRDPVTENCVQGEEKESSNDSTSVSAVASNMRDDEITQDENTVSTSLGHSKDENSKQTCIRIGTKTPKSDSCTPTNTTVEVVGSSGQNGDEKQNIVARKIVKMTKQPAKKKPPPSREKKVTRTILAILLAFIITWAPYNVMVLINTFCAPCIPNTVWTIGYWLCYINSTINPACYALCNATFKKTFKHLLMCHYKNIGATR
Summary of the method: (§1)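 Membrane protein was 70 µg/mL for hm2, 50 µg/mL for hm4 and 25 µg/mL for hm5. Incubation was 120 min at room temperature in 25 mM sodium phosphate with 5 mM MgCl2, pH 7.4. GF/C filtration and scintillation counting followed; duplicates.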

[5] = target: T2, Muscarinic acetylcholine receptor M5 (Homo sapiens, UniProt P08912); test: Displacement of [3H]NMS from human muscarinic M5 receptor expressed in CHO cells by liquid scintillation counter; type: cell-based; summary of the method: as §1
T2 sequence (P08912 whole entry): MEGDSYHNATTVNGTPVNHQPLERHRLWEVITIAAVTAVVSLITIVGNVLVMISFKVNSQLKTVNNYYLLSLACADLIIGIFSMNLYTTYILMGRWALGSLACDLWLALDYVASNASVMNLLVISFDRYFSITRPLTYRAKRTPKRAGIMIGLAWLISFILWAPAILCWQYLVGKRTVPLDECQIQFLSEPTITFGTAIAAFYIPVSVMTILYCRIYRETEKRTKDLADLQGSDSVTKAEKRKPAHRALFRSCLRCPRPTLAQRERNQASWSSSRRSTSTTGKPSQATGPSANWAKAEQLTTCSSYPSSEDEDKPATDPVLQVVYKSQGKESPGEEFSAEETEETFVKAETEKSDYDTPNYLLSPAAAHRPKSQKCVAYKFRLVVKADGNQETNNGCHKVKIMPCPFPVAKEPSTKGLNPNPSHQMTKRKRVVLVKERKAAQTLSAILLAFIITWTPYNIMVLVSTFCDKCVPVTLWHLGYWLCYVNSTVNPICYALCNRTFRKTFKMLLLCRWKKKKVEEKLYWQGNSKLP

[6] = Agonist activity at muscarinic M2 receptor in guinea pig atrium assessed as effect on inotropic activity; type: functional, Cavia porcellus, Cardiac atrium
Summary of the method: (§2)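 Left atria in PSS at 30 °C, paced via platinum electrodes (1 ms, 1 Hz, 5-10 V). Inotropic force recorded isometrically after 2 h equilibration. A cumulative APE reference curve was obtained, then cumulative agonist curves. Responses are expressed as % of the control maximal response.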

[7] = Antagonist activity at muscarinic M1/M4 receptor in New Zealanda white rabbit vas deferens assessed as effect on isometric tissue contraction; type: functional, Oryctolagus cuniculus
Summary of the method: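 Rabbit vas deferens bathed at 30 °C with 10^-6 M yohimbine and 10^-8 M tripitramine to block α2-adrenoceptors and M2 receptors. Electrically stimulated with square-wave pulses (0.1 ms, 2 Hz, 10-15 V) and equilibrated 1 h. Isometric contractions recorded during a cumulative dose-response curve to McN-A-343. Responses are expressed as % of maximal control-curve response, with parallel reference-agonist-only tissues run.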

[8] = target: T3, Muscarinic acetylcholine receptor M1 (Homo sapiens, UniProt P11229); test: Displacement of [3H]NMS from human muscarinic M1 receptor expressed in CHO cells by liquid scintillation counter; type: cell-based
T3 sequence (P11229 whole entry): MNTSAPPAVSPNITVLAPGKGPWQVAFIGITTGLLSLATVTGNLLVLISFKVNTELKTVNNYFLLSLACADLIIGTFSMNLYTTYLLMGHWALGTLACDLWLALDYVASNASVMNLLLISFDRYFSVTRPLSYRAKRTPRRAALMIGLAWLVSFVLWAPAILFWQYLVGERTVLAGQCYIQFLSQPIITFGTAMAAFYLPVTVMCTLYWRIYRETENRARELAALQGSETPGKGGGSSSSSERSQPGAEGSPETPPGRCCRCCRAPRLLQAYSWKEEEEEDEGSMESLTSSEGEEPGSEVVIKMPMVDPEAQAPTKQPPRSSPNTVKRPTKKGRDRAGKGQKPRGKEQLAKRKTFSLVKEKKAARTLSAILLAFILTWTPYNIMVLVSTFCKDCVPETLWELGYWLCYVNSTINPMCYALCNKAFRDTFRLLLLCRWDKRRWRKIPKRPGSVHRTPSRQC

Cavia porcellus [9] = species: Cavia porcellus; test: Intrinsic activity at muscarinic M2 receptor in guinea pig atrium assessed as effect on inotropic activity relative to control; type: tissue-based; settings: Cardiac atrium; summary of the method: as §2
[10] = target: T4, Muscarinic acetylcholine receptor M4 (Homo sapiens, UniProt P08173); test: Displacement of [3H]NMS from human muscarinic M4 receptor expressed in CHO cells by liquid scintillation counter; type: cell-based; summary of the method: as §1
T4 sequence (P08173 whole entry): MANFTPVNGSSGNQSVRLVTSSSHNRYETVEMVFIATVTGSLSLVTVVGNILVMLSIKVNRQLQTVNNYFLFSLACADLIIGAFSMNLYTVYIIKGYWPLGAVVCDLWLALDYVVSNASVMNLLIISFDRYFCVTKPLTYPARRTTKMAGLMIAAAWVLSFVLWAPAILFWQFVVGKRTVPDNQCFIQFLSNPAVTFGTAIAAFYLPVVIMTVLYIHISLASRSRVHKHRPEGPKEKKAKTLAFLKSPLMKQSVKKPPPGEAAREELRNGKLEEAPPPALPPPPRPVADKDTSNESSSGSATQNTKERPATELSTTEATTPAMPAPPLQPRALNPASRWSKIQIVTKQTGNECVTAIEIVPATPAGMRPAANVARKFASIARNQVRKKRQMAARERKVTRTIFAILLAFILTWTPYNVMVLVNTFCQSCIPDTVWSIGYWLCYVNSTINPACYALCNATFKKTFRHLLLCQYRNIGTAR

Cavia porcellus [11] = species: Cavia porcellus; test: Intrinsic activity at muscarinic M1/M4 receptor in guinea pig lung assessed as effect on tissue contraction relative to control
[12] = Agonist activity at muscarinic M1/M4 receptor in guinea pig lung assessed as effect on tissue contraction; type: functional, Cavia porcellus
Cavia porcellus [13] = species: Cavia porcellus; test: Intrinsic activity at muscarinic M3 receptor in guinea pig ileum assessed as effect on tissue tension changes relative to control; type: tissue-based
Summary of the method: (§3)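 Ileum tension changes recorded isotonically after 30 min equilibration. APE curves were run at 30 min intervals; the first was discarded and the second was taken as control. Cumulative agonist curves followed, with responses expressed as % of the control maximum. Parallel reference-only tissues served as sensitivity checks.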

[14] = Agonist activity at muscarinic M3 receptor in guinea pig ileum assessed as effect on tissue tension changes; type: functional, Cavia porcellus; summary of the method: as §3
Oryctolagus cuniculus = species: Oryctolagus cuniculus; test: Intrinsic activity at muscarinic M1/M4 receptor in New Zealanda white rabbit vas deferens assessed as effect on isometric tissue contraction relative to control; type: tissue-based
Summary of the method: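 Vas deferens in solution with 10^-6 M yohimbine and 10^-8 M tripitramine at 30 °C, field-stimulated (0.1 ms, 2 Hz, 10-15 V). Contractions recorded isometrically after 1 h equilibration. A cumulative McN-A-343 reference curve was built, then cumulative curves to the test agonist. Responses are expressed as % of the control curve's maximum. Parallel reference-only tissues served as sensitivity checks.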

Sequence of Muscarinic acetylcholine receptor M3 (P20309 whole entry): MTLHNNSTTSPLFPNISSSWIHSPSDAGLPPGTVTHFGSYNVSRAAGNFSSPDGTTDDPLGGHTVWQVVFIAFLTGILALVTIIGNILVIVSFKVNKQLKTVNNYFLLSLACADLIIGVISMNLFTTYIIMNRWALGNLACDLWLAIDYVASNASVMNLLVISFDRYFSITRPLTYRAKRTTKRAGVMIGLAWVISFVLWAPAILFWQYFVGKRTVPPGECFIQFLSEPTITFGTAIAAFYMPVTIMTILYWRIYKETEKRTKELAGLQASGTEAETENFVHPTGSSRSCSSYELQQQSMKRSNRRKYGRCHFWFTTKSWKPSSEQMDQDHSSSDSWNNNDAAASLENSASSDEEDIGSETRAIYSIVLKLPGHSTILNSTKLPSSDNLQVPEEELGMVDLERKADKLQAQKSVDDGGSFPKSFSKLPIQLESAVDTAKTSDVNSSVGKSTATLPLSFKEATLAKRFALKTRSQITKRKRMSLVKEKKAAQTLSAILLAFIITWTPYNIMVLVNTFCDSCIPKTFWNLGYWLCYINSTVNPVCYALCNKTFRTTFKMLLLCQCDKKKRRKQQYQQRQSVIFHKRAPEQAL

Structure (SMILES) | pKb [1] | Ki [2] [µM] | pKb [3] | Ki [4] [µM] | Ki [5] [µM] | pD2 [6] | pKb [7] | Ki [8] [µM] | Intrinsic activity (Cavia porcellus [9]) | Ki [10] [µM] | Intrinsic activity (Cavia porcellus [11]) | pD2 [12] | Intrinsic activity (Cavia porcellus [13]) | pD2 [14] | Intrinsic activity (Oryctolagus cuniculus)
Cc1ccc([C@@H]2CCC[N+]2(C)C)o1.[I-] | 7.82 | 2.69 | 5.96 | 1.66 | 3.63 | 7.49 | 5.9 | 5.62 | 0.42 | 5.13 |  |  |  |  | 
Cc1ccc(C2CCCN2C)o1 (racemic) | <5 | 22.9 | <5 | 14.5 | 21.9 | 6.31 |  | 26.9 | 0.37 | 24.5 |  |  |  |  | 
Cc1ccc([C@@H]2CCCN2C)o1 | <5 | 33.1 | <5 | 15.8 | 39.8 | 6.6 | <5 | 36.3 | 0.47 | 47.9 |  |  |  |  | 
CN1CCCC1c1ccco1 (racemic) |  | 44.7 |  | 41.7 | 44.7 | 7.25 |  | 33.1 | 0.4 | 69.2 | 0.25 | 6.87 | 0.35 | 5.7 | 0.22
